In ChEMBL document CHEMBL2440012, “Design, synthesis and anticonvulsant properties of new N-Mannich bases derived from 3-phenylpyrrolidine-2,5-diones” (Bioorg Med Chem, 2013) one finds Activity, MED and minimal effective dose data, which are given here for 21 molecules.

The test system of series [1] is Mus musculus. Nature of the series: Neurotoxicity in albino CF1 mouse assessed as minimum motor impairment at 300 mg/kg, ip measured after 4 hrs by rotorod test. In kind it is toxicity, organism-based. Set-up: dose 300 mg/kg, route intraperitoneal. The following applies: in vivo. Summed up: (§1)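 Male CF-1 mice given ip suspension in 0.5% methylcellulose/water at 30, 100 and 300 mg/kg; MES, scPTZ (pentylenetetrazole 85 mg/kg sc, CD97 dose for clonic seizures ≥5 s) and rotarod (inability to hold balance 1 min in each of three trials) assessed at 0.5 and 4 h; value is minimum dose active in half or more animals.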

In series [2] the test system is Mus musculus. Nature of the series: Neurotoxicity in ip dosed albino CF1 mouse assessed as minimum motor impairment in half or more animals measured after 0.5 hrs by rotorod test. In kind it is toxicity, organism-based. The following applies: in vivo. Summed up: as §1
Series [3] relates to Mus musculus. In words: Anticonvulsant activity in albino CF1 mouse assessed as protection against subcutaneous pentylenetetrazole-induced convulsion at 300 mg/kg, ip measured after 4 hrs. In kind it is functional, organism-based. Set-up: dose 300 mg/kg. Summed up: as §1
Series [4] concerns Mus musculus. In words: Anticonvulsant activity in albino CF1 mouse assessed as protection against subcutaneous pentylenetetrazole-induced convulsion at 300 mg/kg, ip measured after 0.5 hrs. In kind it is functional, organism-based. On the set-up: dose 300 mg/kg. Put shortly: as §1
Series [5] has as its system Mus musculus. Nature of the series: Anticonvulsant activity in albino CF1 mouse assessed as protection against maximal electroshock-induced seizures at 300 mg/kg, ip measured after 0.5 hr. On the set-up: dose 300 mg/kg. In kind it is functional, organism-based. Summed up: as §1
Series [6] relates to Mus musculus. Nature of the series: Anticonvulsant activity in albino CF1 mouse assessed as protection against maximal electroshock-induced seizures at 300 mg/kg, ip measured after 4 hrs. Format: functional, organism-based. Set-up: dose 300 mg/kg. Summed up:
as §1

Series [7] deals with Mus musculus. Nature of the series: Neurotoxicity in albino CF1 mouse assessed as minimum motor impairment at 300 mg/kg, ip measured after 0.5 hr by rotorod test. Format: toxicity, organism-based. On the set-up: dose 300 mg/kg, route intraperitoneal. The following applies: in vivo. Summed up:
as §1

Series [8] deals with Mus musculus. In words: Anticonvulsant activity in ip dosed albino CF1 mouse assessed as protection against maximal electroshock-induced seizures in half or more animals measured after 4 hrs. Format: functional. The conditions noted are these: read-out: MED. Summed up: as §1
The subject of series [9] is Mus musculus. In words: Anticonvulsant activity in ip dosed albino CF1 mouse assessed as protection against maximal electroshock-induced seizures in half or more animals measured after 0.5 hr. Format: functional. The conditions noted are these: read-out: MED. Summed up:
as §1

Series [10] relates to Rattus norvegicus. In words: Anticonvulsant activity in albino Sprague-Dawley rat assessed as protection against maximal electroshock-induced seizures at 30 mg/kg, po measured after 4 hrs. Format: functional. Put shortly:
(§2)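 Male Sprague-Dawley rats, four per group, dosed p.o. at 30 mg/kg in 0.5% methylcellulose/water suspension; MES test at 0.25, 0.5, 1, 2 and 4 h, motor impairment examined in parallel; number of rats out of four protected.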

Series [11] concerns Rattus norvegicus. In words: Anticonvulsant activity in albino Sprague-Dawley rat assessed as protection against maximal electroshock-induced seizures at 30 mg/kg, po measured after 2 hrs. Format: functional. Summed up:
as §2

Series [12] deals with Rattus norvegicus. In words: Anticonvulsant activity in albino Sprague-Dawley rat assessed as protection against maximal electroshock-induced seizures at 30 mg/kg, po measured after 1 hr. Format: functional. Summed up:
as §2

In series [13] the test system is Rattus norvegicus. In words: Anticonvulsant activity in albino Sprague-Dawley rat assessed as protection against maximal electroshock-induced seizures at 30 mg/kg, po measured after 0.5 hr. Format: functional. Put shortly: as §2
For series [14], the system named is Rattus norvegicus. Nature of the series: Anticonvulsant activity in albino Sprague-Dawley rat assessed as protection against maximal electroshock-induced seizures at 30 mg/kg, po measured after 0.25 hr. In kind it is functional. Summed up: as §2
The subject of series [15] is Mus musculus. In words: Neurotoxicity in ip dosed albino CF1 mouse assessed as minimum motor impairment in half or more animals measured after 4 hrs by rotorod test. The conditions noted are these: in vivo. Format: toxicity, organism-based. Summed up:
as §1

Activity calls are given as the source filed them. The rule behind the calls is not given here.

Turning to `O=C1CC(c2ccc(Cl)cc2)C(=O)N1CN1CCN(c2ncccn2)CC1` (racemic), in the series on Mus musculus [1], the Activity result is reported as “Non-toxic”. Moreover, the MED in the series with Mus musculus [2] is 300 mg/kg. The outcome in the series on Mus musculus [3], with Mus musculus [4], in the series with Mus musculus [5] and in the series with Mus musculus [6] was inactive.

`O=C1CC(c2cccc(Cl)c2)C(=O)N1CN1CCN(c2cccc(Cl)c2)CC1` (racemic): the Activity result in the series with Mus musculus [1] and in the series with Mus musculus [7] was “Non-toxic” in each case. The result in the series on Mus musculus [3], in the series with Mus musculus [4], with Mus musculus [5] and in the series with Mus musculus [6] was inactive.

For `O=C1CC(c2ccccc2Cl)C(=O)N1CN1CCN(C2CCCCC2)CC1` (racemic), the Activity entry in the series with Mus musculus [1] and in the series on Mus musculus [7] was “Non-toxic” in each case. Besides, the result in the series on Mus musculus [3], in the series with Mus musculus [4] and in the series with Mus musculus [5] was inactive. Further, the minimal effective dose in the series with Mus musculus [8] is 100 mg/kg.

Regarding `O=C1CC(c2ccc(Cl)cc2)C(=O)N1CN1CCN(c2ccc(Cl)cc2)CC1` (racemic), the Activity entry in the series with Mus musculus [1] and with Mus musculus [7] was “Non-toxic” in each case. For the same molecule, the result in the series on Mus musculus [3], with Mus musculus [4], in the series on Mus musculus [5] and with Mus musculus [6] was inactive.

Regarding `O=C1CC(c2ccc(Cl)cc2)C(=O)N1CN1CCOCC1` (racemic), the Activity entry in the series on Mus musculus [1] and in the series on Mus musculus [7] was “Non-toxic” each time. The outcome in the series with Mus musculus [3] and in the series on Mus musculus [4] was inactive. In addition, the minimal effective dose with Mus musculus [9] is 100 mg/kg; with Mus musculus [8], 300 mg/kg.

In the case of `O=C1CC(c2cccc(Cl)c2)C(=O)N1CN1CCC(Cc2ccccc2)CC1` (racemic), the outcome with Rattus norvegicus [10], in the series on Rattus norvegicus [13], in the series with Mus musculus [3] and with Mus musculus [4] was inactive. Moreover, the Activity is 50% in the series with Rattus norvegicus [11]; 25% in the series with Rattus norvegicus [12]; 50% in the series on Rattus norvegicus [14]; “Non-toxic” in the series on Mus musculus [1]; “Non-toxic” in the series with Mus musculus [7]. Also, the minimal effective dose with Mus musculus [9] was found to be 300 mg/kg; in the series with Mus musculus [8] it was 100 mg/kg.

As to `Cc1cccc(N2CCN(CN3C(=O)CC(c4cccc(Cl)c4)C3=O)CC2)c1` (racemic), the Activity entry with Mus musculus [1] was “Non-toxic”. Moreover, the MED in the series on Mus musculus [2] stood at 100 mg/kg. The result in the series on Mus musculus [3], with Mus musculus [4] and in the series with Mus musculus [5] was inactive. The minimal effective dose in the series on Mus musculus [8] was 30 mg/kg.

Turning to `O=C1CC(c2cccc(Cl)c2)C(=O)N1CN1CCN(c2ccc(Cl)cc2)CC1` (racemic), the Activity result in the series with Mus musculus [1] and in the series on Mus musculus [7] was “Non-toxic” each time. The outcome in the series on Mus musculus [3] and in the series with Mus musculus [4] was inactive. Also, the figures for the minimal effective dose with Mus musculus [9] and in the series on Mus musculus [8] were 300 mg/kg and 100 mg/kg, respectively.

With `O=C1CC(c2ccc(Cl)cc2)C(=O)N1CN1CCN(C2CCCCC2)CC1` (racemic), the Activity result in the series with Mus musculus [1] and in the series on Mus musculus [7] was “Non-toxic” in each case. In addition, the result in the series with Mus musculus [3], with Mus musculus [4] and with Mus musculus [5] was inactive. Besides, the minimal effective dose with Mus musculus [8] was 100 mg/kg.

Consider `O=C1CC(c2ccc(Cl)cc2)C(=O)N1CN1CCN(c2cccc(C(F)(F)F)c2)CC1` (racemic), for which the Activity result with Mus musculus [1] is on record as “Non-toxic”. For the same molecule, the MED in the series on Mus musculus [2] stood at 300 mg/kg. The result in the series on Mus musculus [3], with Mus musculus [4] and in the series with Mus musculus [5] was inactive. Moreover, the minimal effective dose in the series on Mus musculus [8] is 100 mg/kg.

As for `O=C1CC(c2cccc(Cl)c2)C(=O)N1CN1CCN(c2ccccc2Cl)CC1` (racemic), the Activity result with Mus musculus [1] and in the series with Mus musculus [7] was “Non-toxic” each time. The result in the series on Mus musculus [3], in the series on Mus musculus [4], with Mus musculus [5] and with Mus musculus [6] was inactive.

With `O=C1CC(c2ccccc2)C(=O)N1CN1CCN(C2CCCCC2)CC1` (racemic), the Activity result with Mus musculus [1] and with Mus musculus [7] was “Non-toxic” each time. Moreover, the result in the series with Mus musculus [3], in the series on Mus musculus [4], in the series on Mus musculus [5] and in the series on Mus musculus [6] was inactive.

Turning to `O=C1CC(c2cccc(Cl)c2)C(=O)N1CN1CCOCC1` (racemic), the Activity in the series with Rattus norvegicus [10] was 50%; in the series with Rattus norvegicus [11], 50%; with Rattus norvegicus [12] it was 50%; in the series with Rattus norvegicus [13] it was 50%; with Mus musculus [1] it was “Non-toxic”. Besides, the result with Rattus norvegicus [14], with Mus musculus [3] and in the series with Mus musculus [4] was inactive. Further, in the series with Mus musculus [2], the MED came out at 300 mg/kg. In addition, the minimal effective dose in the series on Mus musculus [9] and in the series with Mus musculus [8] was 100 mg/kg each time.

Turning to `O=C1CC(c2ccccc2Cl)C(=O)N1CN1CCN(c2ccc(Cl)cc2)CC1` (racemic), the Activity result in the series with Mus musculus [1] and in the series with Mus musculus [7] was “Non-toxic” in each case. Also, the result with Mus musculus [3], with Mus musculus [4] and in the series with Mus musculus [5] was inactive. Further, the minimal effective dose in the series with Mus musculus [8] stood at 300 mg/kg.

On to `O=C1CC(c2ccccc2Cl)C(=O)N1CN1CCN(c2ccccc2Cl)CC1` (racemic), for which the Activity entry in the series with Mus musculus [1] and in the series on Mus musculus [7] was “Non-toxic” throughout. Also, the outcome in the series on Mus musculus [3], with Mus musculus [4], in the series on Mus musculus [5] and in the series on Mus musculus [6] was inactive.

On to `O=C1CC(c2cccc(Cl)c2)C(=O)N1CN1CCN(c2ccccc2F)CC1` (racemic), for which, in the series with Mus musculus [1], the Activity entry was “Non-toxic”. For the same molecule, the MED with Mus musculus [2] is 300 mg/kg. The result with Mus musculus [3], in the series with Mus musculus [4] and in the series with Mus musculus [5] was inactive. In addition, the minimal effective dose in the series on Mus musculus [8] came out at 100 mg/kg.

As for `O=C1CC(c2ccc(Cl)cc2)C(=O)N1CN1CCN(c2cccc(Cl)c2)CC1` (racemic), the MED in the series with Mus musculus [15] and with Mus musculus [2] was 300 mg/kg in each case. Also, the result in the series on Mus musculus [3], in the series on Mus musculus [4] and with Mus musculus [5] was inactive. In the series with Mus musculus [8], the minimal effective dose is 100 mg/kg.

In the case of `O=C1CC(c2ccccc2Cl)C(=O)N1CN1CCN(c2cccc(Cl)c2)CC1` (racemic), the MED in the series with Mus musculus [15] came out at 300 mg/kg; with Mus musculus [2], 100 mg/kg. The result in the series with Mus musculus [3], in the series with Mus musculus [4] and in the series on Mus musculus [5] was inactive. Besides, the minimal effective dose in the series with Mus musculus [8] came to 100 mg/kg.

In the case of `O=C1CC(c2ccccc2Cl)C(=O)N1CN1CCN(c2cccc(C(F)(F)F)c2)CC1` (racemic), the Activity entry with Mus musculus [1] and with Mus musculus [7] was “Non-toxic” throughout. Besides, the outcome in the series on Mus musculus [3], in the series with Mus musculus [4] and in the series on Mus musculus [5] was inactive. The minimal effective dose in the series on Mus musculus [8] was determined as 100 mg/kg.

As for `O=C1CC(c2cccc(Cl)c2)C(=O)N1CN1CCN(C2CCCCC2)CC1` (racemic), the Activity entry in the series with Mus musculus [1] and in the series on Mus musculus [7] was “Non-toxic” in each case. The result in the series on Mus musculus [3] and with Mus musculus [4] was inactive. The minimal effective dose with Mus musculus [9] and with Mus musculus [8] was 300 mg/kg in each case.

Turning to `O=C1CC(c2cccc(Cl)c2)C(=O)N1CN1CCN(c2ncccn2)CC1` (racemic), the outcome in the series on Rattus norvegicus [10], with Rattus norvegicus [11], in the series on Rattus norvegicus [12], in the series with Rattus norvegicus [13], with Rattus norvegicus [14] and in the series with Mus musculus [3] was inactive. Moreover, the outcome in the series with Mus musculus [4] and with Mus musculus [5] was inactive. In addition, the Activity entry with Mus musculus [1] and with Mus musculus [7] was “Non-toxic” each time. Moreover, in the series on Mus musculus [8], the minimal effective dose turned out to be 100 mg/kg.
